Arrestin-AP2 inh: inhibitors of human beta-arrestin and AP2 interaction | inhibition, % at 10 µM | FITC-arrestin peptide / GST-AP2 beads, flow cytometry; AP2 beta2 appendage carries R879A mutation | 0.31% of 340,000 active;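 active = inhibition above a set limit, near 3 SD of compounds lacking own fluorescence, cut at about 54% in these data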;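 note: plate controls were DMSO wells for no effect and 5 µM unlabelled arrestin peptide for full effect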
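system = GST-tagged AP2 beta2-adaptin appendage (R879A) on 4 µm glutathione beads | reagent = FITC-labelled arrestin peptide probe, 50 nM final | schedule = compound with beads 12 min RT, then probe 1 h RT | signal = HyperCyt-sampled flow cytometry, FL1 channel, ex 488/em 535 nm | read-out = percent response from loss of bead-bound FITC fluorescence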
Myeloid diff MLP: promotes myeloid progenitor differentiation; 1% of 360,000 active; ER-HoxA9 myeloid progenitors, lysozyme-GFP differentiation, flow cytometry; calls only at 10 µM; AID 624256;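 active = normalized GFP-positive differentiation at or above the plate's own cutoff, the solvent-only control mean plus 3 SD; inconclusive = no clear call, values can overlap the other calls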;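 note: cells exposed to compound for four days before flow analysis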
Exocytosis inh: blocks lytic granule exocytosis; TALL-104 LAMP-1 surface exposure, flow cytometry; cells stimulated with thapsigargin and PMA; 0.66% of 360,000 active; inhibition, % at 10 µM;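 active = inhibition above about 55%, limit read from the data; inconclusive = no clear call, values can overlap the other calls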
ABCB6 inh 2: blocks the human ABCB6 transporter. Q9NP58. 0.19% of 360,000 active. K562-ABCB6 porphyrin accumulation, flow cytometry, 1 h; active compounds read low. fluorescence ratio to DMSO, % at 10 µM. AID 602162;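 active = fluorescence ratio to DMSO below 75%, the collection mean minus 3 SD; inconclusive = too few cells collected in the well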;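 note: signal is porphyrin accumulated inside mitochondria; 100% equals median channel fluorescence of DMSO control wells; lower ratio means ABCB6 inhibition with less porphyrin fluorescence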
ATG4B inhibitor: ATG4B (human) cysteine protease inhibition; Q9Y4P1; ATG4B cleavage of LC3-PLA2, NBD-HPC fluorescence, 1 h; inhibition, % at 8.33 µM; 0.51% of 340,000 active; AID 504462; in the data active = inhibition above about 40%
Target sequence (Q9Y4P1 whole entry, looked up): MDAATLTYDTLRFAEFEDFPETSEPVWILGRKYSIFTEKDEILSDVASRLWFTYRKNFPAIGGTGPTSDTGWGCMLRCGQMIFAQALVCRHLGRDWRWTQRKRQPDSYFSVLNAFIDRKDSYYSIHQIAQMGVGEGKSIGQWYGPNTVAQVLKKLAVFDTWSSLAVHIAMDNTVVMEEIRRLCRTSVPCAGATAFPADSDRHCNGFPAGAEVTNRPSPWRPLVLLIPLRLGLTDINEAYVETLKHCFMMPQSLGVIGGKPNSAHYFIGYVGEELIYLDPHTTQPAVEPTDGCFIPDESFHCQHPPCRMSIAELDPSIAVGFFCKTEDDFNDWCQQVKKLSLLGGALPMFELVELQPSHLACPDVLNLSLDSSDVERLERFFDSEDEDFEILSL
CendR NRP1 mod: alters CendR peptide binding to human NRP-1. O14786. AID 602438. FAM-RPARPAR peptide binding to NRP-1, fluorescence polarization. 0.85% of 360,000 active. inhibition, % at 25 µM;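 active = inhibition or corrected inhibition above about 18%, plus a signal ratio from 0.5 to 1.5, limit read from the data, passing the limit was not always enough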
Numbers without * were called inactive; i = inactive; u = inconclusive; x = not tested or not shown; + = active, no number. Shown are actives, neighbours in structure and some others; about 3.3% of the full set was active somewhere.

SMILES	Arrestin-AP2 inh	Myeloid diff MLP	Exocytosis inh	ABCB6 inh 2	ATG4B inhibitor	CendR NRP1 mod
Cc1c(C)c(C)c2[nH]c(-c3ccc4c(c3)OCO4)nc2c1C	-7.0	i	61.4*	75.0	10.4	1.5
CCN1CCN(CCc2nc3cc(NC(=O)COc4ccc(Cl)cc4)ccc3n2C)CC1	9.4	i	20.0	102.0	-7.6	1.4
CC(C)(C)NC(=O)NC(=O)CN1CCCc2ccccc21	38.8	+	-1.1	135.0	-2.9	-61.4
COc1ccccc1NS(=O)(=O)c1ccc(C)c(C(=O)Nc2ccc(S(=O)(=O)Nc3onc(C)c3C)cc2)c1	11.1	i	-6.6	100.0	-4.4	32.7*
O=C(CCCCCn1c(=S)[nH]c2cc3c(cc2c1=O)OCO3)N1CCN(c2ccccc2)CC1	4.0	i	-12.5	98.0	7.0	-1.0
CCCOc1ccc(S(=O)(=O)n2cc(F)c(=O)[nH]c2=O)cc1	3.5	u	-2.5	102.0	-8.2	9.3
C=CCOc1cccc(C2C(C(=O)c3ccc(C)o3)=C(O)C(=O)N2c2nccs2)c1 (stereo unspecified)	15.6	+	3.3	85.0	-7.8	77.6
CCCC(=O)N1CCCC(c2cc(C(=O)Nc3ccc4c(c3)OCO4)no2)C1 (stereo unspecified)	x	i	4.0	100.0	x	-0.2
COc1cc(C(=O)OCC(=O)NC2CC2)ccc1OCCC(C)C	-0.2	i	-2.5	100.0	9.3	5.6
O=c1[nH]c2ccc([N+](=O)[O-])cc2nc1/C=C(\O)c1ccccc1	4.4	i	u	101.0	-0.7	84.5*
COc1ccc(C2c3c(-c4ccccc4O)n[nH]c3C(=O)N2CCc2ccc(OC)c(OC)c2)cc1 (stereo unspecified)	-4.3	i	0.9	99.0	17.3	5.9
CC1(C)CC(NC(=O)c2cc(S(=O)(=O)N3CCOCC3)ccc2Cl)CC(C)(C)N1	30.8	i	-3.5	89.0	5.3	1.3
COCCCNS(=O)(=O)c1ccc2c3c(cccc13)C(=O)S2	-4.8	i	-2.8	104.0	-6.5	29.2*
O=C(O)c1ccc(-n2nnnc2SCc2ccccc2F)cc1	39.6	i	-0.4	94.0	-3.5	-7.2
Oc1ccc2ccccc2c1CN1CCCCC1	-4.7	i	-1.4	99.0	-0.5	25.6*
O=C(c1ccc(S(=O)(=O)Nc2ccccc2Cl)cc1)N1CCOCC1	0.8	i	1.1	94.0	-2.9	26.5*
O=S(=O)(c1ccc(Br)s1)N1CCN(c2ccccc2)CC1	4.0	i	3.3	97.0	5.0	-18.0
C=CCn1c(C)cc(C(=O)Cn2c(C(C)O)nc3ccccc32)c1C (stereo unspecified)	22.0	i	1.0	101.0	1.2	-2.7
C[C@H](NC(=O)c1nc[nH]c1C(=O)NCCCCCNC(=O)OC(C)(C)C)c1ccccc1	0.1	i	3.9	97.0	-7.4	27.8*
COC(=O)Nc1ccc([N+](=O)[O-])cc1OC	7.7	i	1.9	102.0	-3.2	-5.6
CCc1nnc(SCC(=O)N2CCCc3ccccc32)nc1CC	-8.0	i	9.1	95.0	-10.7	-7.8
CN(C)c1ccc(CC(=O)N2CCCC(c3cc(C(=O)Nc4ccc5c(c4)OCO5)no3)C2)cc1 (stereo unspecified)	x	i	0.2	101.0	x	33.1*
CC1(C(=O)OCC(=O)Nc2nnc(-c3ccccc3)o2)CC1(Cl)Cl (stereo unspecified)	1.7	i	-0.4	88.0	4.1	-11.9
CCCNCc1cc(OC)c(OCCC)cc1Cl	22.3	+	-0.1	104.0	0.5	-1.3
CCOC(=O)C(=CNc1ccc(N2CCCCC2)c(S(=O)(=O)Nc2ccccc2OC)c1)C(=O)OCC	-1.9	i	0.3	97.0	-7.3	35.6*
SMILES	Arrestin-AP2 inh	Myeloid diff MLP	Exocytosis inh	ABCB6 inh 2	ATG4B inhibitor	CendR NRP1 mod
COc1ccc(CNc2ccc(-c3ccc(OC)cc3)nn2)cc1	-6.4	i	0.3	99.0	-9.2	6.3
CSc1nc(SCC(N)=O)c2c3c(sc2n1)CN(C)CC3	2.7	i	-1.2	106.0	0.2	8.6
CCN(CC)c1ccc(C(=O)OCC(=O)N(C(C)C)C(C)C)cc1	4.8	i	1.6	96.0	-8.1	-1.6
CCNC(=S)NCc1ccc(F)cc1	6.4	i	-0.8	102.0	5.1	-2.7
NC(=O)C1CCN(C(=O)CC2(CC(=O)O)CCCCC2)CC1	15.3	i	1.6	104.0	0.6	26.8*
O=C1C(=Cc2ccco2)CCC1=Cc1ccco1	37.3	i	-0.5	105.0	21.8	-76.5
Cc1ccc(NC(=O)CN2CCC(Cc3ccccc3)CC2)cc1S(=O)(=O)N(C)C	-17.8	+	16.0	487.0	-0.8	6.2
COc1ccc([C@H](OC)[C@@]2(Cc3ccc(O)cc3)N=C(N)N(C)C2=O)cc1	1.9	i	1.9	87.0	2.4	21.2*
O=c1[nH]c2cc3ccccc3cc2nc1-c1nnnn1C1CCCC1	x	+	17.0	104.0	x	-20.3
CC(c1ccccc1)C1C(C#N)=C(N)OC2=C1C(=O)CC(C)(C)C2 (stereo unspecified)	-4.9	x	75.3*	100.0	-1.8	1.4
CC1(C)C=C2C(=NN(c3ccccc3)C(N)=C2C#N)CO1	-7.5	+	3.5	104.0	10.7	12.8
CCC(=O)Nc1ccc(NC(=O)CSc2nnnn2C2CCCC2)cc1C	-7.1	i	28.0	94.0	-5.2	-6.9
CCOC(=O)N1CCN(C(=O)CSc2nc3c([nH]c4ccccc43)c(=O)n2CC)CC1	42.4	u	4.4	99.0	-1.7	13.2
CC(C)(C)OC(=O)[C@H](Cc1ccccc1)NC(=O)c1[nH]cnc1C(=O)Nc1cccc(Cl)c1	0.3	i	6.1	101.0	-9.0	23.3*
CCc1ccc(N2CC(C(=O)NCC(C)(C)N3CCOCC3)CC2=O)cc1 (stereo unspecified)	5.2	i	-3.3	95.0	-6.1	8.3
Cc1ccc(N2CCN(S(=O)(=O)N3CCCCC3)CC2)cc1C	7.3	i	-1.0	96.0	3.2	31.0*
O=C1c2ccccc2C(=O)N1SC1CCCCC1	11.8	i	87.1*	100.0	5.7	22.7
Fc1ccc(-c2nnn(Cc3ccc(F)cc3Cl)n2)cc1	6.7	i	-5.2	96.0	27.3	0.6
O=C(CN1C(=O)NC(Cc2ccccc2)C1=O)Nc1ccc(F)cc1 (stereo unspecified)	-6.5	i	-8.2	95.0	2.2	2.8
CC1=C(C(=O)NCc2ccc(Cl)cc2)C2(CCC(C)CC2)OC1=O (stereo unspecified)	-8.4	i	3.1	88.0	-6.1	37.1*
COC(=O)C1=C(C)N(Cc2ccco2)C(=O)/C1=C\c1ccc([N+](=O)[O-])cc1	-3.6	i	91.7*	124.0	4.8	-41.4
